# Compound activity deposited in PubChem by several laboratories.
# Rows were chosen to be rich in hits. Some 1.7% of all compounds tested hit in one or more screens of this group.
# DSG3 Ab inh = inhibitors of pemphigus antibody binding to human desmoglein-3; actives 0.48% (n = 310,000); DSG3-coupled beads, scFv-anti-DSG3-GFP binding, flow cytometry; stronger effect = lower value; binding (percent of control), % at 10 µM; AID 588358;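 active = binding more than 3 SD below its plate's average and above zero; inconclusive = below that plate limit but binding exactly zero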;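 also: hits lower antibody fragment binding to DSG3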
# Target sequence (P32926 whole entry, looked up, the tested form may be a part): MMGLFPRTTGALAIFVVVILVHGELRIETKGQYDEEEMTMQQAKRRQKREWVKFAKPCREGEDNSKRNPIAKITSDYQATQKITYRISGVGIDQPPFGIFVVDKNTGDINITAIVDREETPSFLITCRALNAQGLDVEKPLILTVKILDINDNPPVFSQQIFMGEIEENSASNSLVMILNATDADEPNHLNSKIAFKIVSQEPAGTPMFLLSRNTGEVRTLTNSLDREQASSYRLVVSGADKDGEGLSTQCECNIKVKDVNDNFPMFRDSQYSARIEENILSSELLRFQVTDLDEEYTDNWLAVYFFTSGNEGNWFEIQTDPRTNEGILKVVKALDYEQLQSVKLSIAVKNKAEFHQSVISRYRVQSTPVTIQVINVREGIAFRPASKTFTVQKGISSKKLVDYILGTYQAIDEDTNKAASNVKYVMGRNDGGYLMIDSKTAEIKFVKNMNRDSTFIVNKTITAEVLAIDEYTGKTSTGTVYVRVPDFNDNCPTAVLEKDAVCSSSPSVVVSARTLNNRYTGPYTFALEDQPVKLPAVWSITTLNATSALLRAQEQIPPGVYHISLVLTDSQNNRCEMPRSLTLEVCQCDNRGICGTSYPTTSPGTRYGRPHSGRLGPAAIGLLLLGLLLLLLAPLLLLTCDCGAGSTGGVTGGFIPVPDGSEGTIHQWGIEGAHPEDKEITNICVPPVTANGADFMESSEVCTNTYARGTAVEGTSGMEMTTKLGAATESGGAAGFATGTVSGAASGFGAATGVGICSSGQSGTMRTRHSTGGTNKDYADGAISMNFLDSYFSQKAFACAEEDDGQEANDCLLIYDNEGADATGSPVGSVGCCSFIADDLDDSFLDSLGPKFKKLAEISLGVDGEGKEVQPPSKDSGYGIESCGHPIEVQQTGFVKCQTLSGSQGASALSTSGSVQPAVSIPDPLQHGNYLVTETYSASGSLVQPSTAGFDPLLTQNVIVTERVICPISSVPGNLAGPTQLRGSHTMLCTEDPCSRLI
# Myeloid diff MLP = compounds promoting myeloid differentiation. ER-HoxA9 myeloid progenitors, lysozyme-GFP differentiation, flow cytometry. calls only at 10 µM. actives 1% (n = 360,000);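 active = normalized GFP-positive differentiation at or above the plate's own cutoff, the solvent-only control mean plus 3 SD; inconclusive = no clear call, values can overlap the other calls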;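 also: cells exposed to compound for four days before flow analysis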
# Vif inh = HIV Vif inhibition; HEK293T cells, Vif self-association by quenched fluorescence, imaging, 24 h; inhibition, % at 7.49 µM; actives 0.35% (n = 340,000); in the data active = inhibition above about 50%, passing the limit was not always enough; inconclusive = no clear call, values can overlap the other calls; inactive = below about 31%
# T cell modulator = T cell immune modulators affecting CD8 T cell-vesicle binding | actives 0.068% (n = 330,000) | response (vesicle binding), % at 7 µM | 2C CD8+ T cell-vesicle binding, flow cytometry; stronger effect = lower value | AID 2052;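 active = response, share of CD8 T cells binding vesicles, and their 90th percentile fluorescence all below set limits, cut at about 80% in these data, passing the limit was not always enough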;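 also: values below 100% mean blocked vesicle binding to the CD8+ T cells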
#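 Incubation: binding step 1.5 h, 37 °C, antibody labelling 20 min, ice; system: murine 2C transgenic CD8+ T lymphocytes; technique: cytometric PE anti-B7-1 and Alexa647 anti-CD8 signals after 1% paraformaldehyde fixation; also added: QL9-charged Drosophila Ld/ICAM-1/B7-1 vesicles; control set: naked versus QL9-loaded vesicles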
# * marks the source's active call; other numbers are inactive results; i = inactive; u = inconclusive; x = not tested or not shown; + = active, no number; ! = not confirmed by another sample.
SMILES,DSG3 Ab inh,Myeloid diff MLP,Vif inh,T cell modulator
O=C(NC1CCCCC1)OC1CC2CC1[C@H]1CCCCN1C2=O (some centres not stated),x,i,x,x
CN(C)CC/C=C1/c2ccccc2CS(=O)(=O)c2ccccc21,97,i,85*,i
Cc1sc(NC(=O)c2ccco2)c(C(c2cccnc2)N2CCN(c3ccc(F)cc3)CC2)c1C (configuration not stated),95,+,-9,582
CC(=O)c1cccc(OCC(=O)N(Cc2ccco2)c2c(N)n(Cc3ccccc3)c(=O)[nH]c2=O)c1,91,+,8,354
Cc1ccc(-n2c(C)nc3c(cnn3-c3ccccc3Cl)c2=O)cc1C,x,i,-9,268
Cc1ccccc1-c1cc2nc(NCCc3ccncc3)n(C)c(=O)c2s1,x,i,-6,x
COc1cc(NC(=O)c2ccc(N)nc2)cc(C(=O)Nc2cccc(C(F)(F)F)c2)c1,105,+!,-18,194
CN1OC[C@@H]2CN(C(=O)C(C)(C)C)[C@H](c3ccc(-c4cc5ccccc5o4)cc3)C[C@@H]21,61*,i,-1,x
CC(C)c1ccccc1NS(=O)(=O)N(C)C,49*,i,1,171
COc1ccc(C(=O)N/N=C(/C)c2cccc(NC(=O)c3ccncc3)c2)cc1OC,99,i,6,176
NS(=O)(=O)c1ccc(-c2ccc(/C=N/NC(=O)c3ccc([N+](=O)[O-])cc3)o2)cc1,75*,i,-2,314
O=C(O)Cc1sc(NCCc2ccccc2)nc1-c1ccc(F)cc1,116,+,18,i
COc1ccc(/C(O)=C/c2nc3ccccc3n(-c3ccccc3)c2=O)cc1,115,+,3,170
COc1cc(C2c3cc4c(cc3C3OC(=O)C2C3CO)OCO4)cc(OC)c1OC (configuration not stated),108,x,x,x
COc1ccc(N2CCN(C(=O)C(=O)c3c(C)n(C)c4ccccc34)CC2)cc1,89,i,2,113
O=C1Nc2ccccc2C1=Nc1ccccc1-c1ccccc1,97,i,9,x
COC(=O)C[C@H]1C[C@H]2c3cc(NC(=O)C4CCOCC4)ccc3O[C@H]2[C@H](CO)O1,x,i,1,x
CCOC(=O)c1cc(-c2ccc(/C=N\n3cnnc3)o2)ccc1Cl,107,i,-3,194
Cc1ccc2nc3n(c(=O)c2c1)-c1ncccc1C(=O)NC3Cc1ccccc1 (configuration not stated),x,i,-20,x
O=C1S/C(=C/c2ccc(N3CCOCC3)o2)C(=O)N1Cc1c(F)cccc1Cl,214,+,+,255
COc1cccc(C(C)(O)c2nc(-c3ccccc3OC)cs2)c1 (configuration not stated),x,i,57*,x
C#CCOCCOCCOCCNc1nc(N2CCN(C(=O)CCCCCCCCCCNC(=O)Cn3cc(CCCCCN)nn3)CC2)nc(N2CCN(C(=O)CCCCCCCCCCNC(=O)[C@H]([C@@H](C)CC)n3cc(CCCCN=C(N)N)nn3)CC2)n1,152,i,104*,529
CC(C)c1ccccc1NS(C)(=O)=O,x,x,x,285
Cc1ccccc1NC(=O)Cc1nnc(SCC(=O)NC2CCCC2)n1C,88*,i,8,206
CCn1c(COc2ccc(C)cc2)nnc1SCC(=O)C(C)(C)C,x,i,-12,318
SMILES,DSG3 Ab inh,Myeloid diff MLP,Vif inh,T cell modulator
Cc1ccc(/C=N/NC(=O)c2cccc(NC(=O)c3ccccc3C)c2)o1,105,+,3,176
O=C(O)C(=Cc1ccc([N+](=O)[O-])cc1)c1cccc(Cl)c1,98,i,-6,x
CCOc1ccc(OCC(=O)N(C)c2c(N)n(Cc3ccccc3)c(=O)[nH]c2=O)cc1,97,i,4,78
CCc1ccc(CN2CCN(c3ncccn3)CC2)cc1,102,i,20,222
COc1ccc(-c2csc(-c3cccnc3)n2)cc1C,100,i,115*,318
Cc1nnc(SCC(=O)N(C2CCCCC2)C2CCS(=O)(=O)C2)n1N (configuration not stated),105,i,3,939
CCN(CC)C1Oc2cc3c(cc2C(c2cc(OC)c(OC)c(OC)c2)C1C)OCO3 (configuration not stated),95,x,55*,x
COc1ccc(C(CNC(=O)c2ccc(OCc3csc(C)n3)cc2)N2CCCC2)cc1 (configuration not stated),122,i,-4,x
CC(=O)Nc1nonc1NC(=O)CSc1nc2ccccc2o1,108,+,-44,448
COc1ccc(C(=O)Nc2cccc([N+](=O)[O-])c2)cc1Br,99,i,74*,211
O=C(Nc1ccccc1C(=O)O)c1cccc(C(=O)Nc2ccccc2C(=O)O)c1,104,i,110*,170
CSc1ccccc1NC(=O)CSCc1nc2sc(C)c(C)c2c(=O)[nH]1,112,i,-7,220
O=C(NNS(=O)(=O)c1ccccc1[N+](=O)[O-])c1cc2ccccc2cc1O,103,i,-4,115
Nc1nc(N)c2ncn(C3C=CC(CO)C3)c2n1 (configuration not stated),x,i,14,x
CN(c1ccc(F)cc1)S(=O)(=O)c1ccc(Cl)c(C(=O)NCc2ccco2)c1,x,+,-2,644
Cc1ccc(N2CCN(C(=S)c3ccc(N(C)C)cc3)CC2)cc1,101,i,66*,175
Cc1cc(C)c(C(=O)N2CCCC(CNS(=O)(=O)c3cccs3)C2)o1 (configuration not stated),x,i,-8,206
CC(=O)Nc1ccc(CN(C)c2c(C)nc3ccc(C(=O)NCCCN4CCCC4=O)cn23)cc1,x,i,3,x
O=S(=O)(Nc1ccc(S(=O)(=O)Nc2ncccn2)cc1)c1ccc(Cl)cc1,92,i,2,236
Cc1ccc(C2(C)NC(=O)N(CC(=O)NNC(=O)c3ccccc3F)C2=O)cc1 (configuration not stated),101,i,4,479
Cc1ccccc1NC(=O)c1cc2ccccc2o1,99,i,2,232
O=C(c1cccs1)N1CCN(C(=O)c2cccs2)C1=S,93,u,76*,x
CCO/C(C)=N/n1c2nc3ccccc3nc2c2c(=O)n(Cc3ccccc3Cl)c(C)nc21,x,+,13,309
COc1ccc(CC(=O)OCC(=O)Nc2cccc(Br)c2)cc1,85,i,74*,223
NNC(=O)c1oc2nc(-c3cccs3)cc(-c3ccco3)c2c1N,94,+,-5,144
COc1ccc(/C=C2\C(=O)NCC(=O)N2C)cc1,497,+,-6,170
COc1cc(OC)c2c(O)c3c(c(-c4c5c(c(O)c6c(OC)cc(OC)cc46)CO[C@@H](C)[C@H]5O)c2c1)[C@H](O)[C@H](C)OC3,74*,i,4,342
